Assay results: PubChem BioAssay AID588627 (Johns Hopkins Ion Channel Center, 2011)
The campaign covered roughly 310,000 compounds. About 1,400 (0.45%) were called active.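 How the source made its calls: active means calcium response B-score plate-corrected fluorescence ratio at least 3 library SD, with starting fluorescence B-score inside 5 SD; inactive means the rest.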 What follows is part of a selection rich in actives, with near analogues and random picks from the rest.

Target: Mas-related G-protein coupled receptor member X1 (Homo sapiens) (UniProt Q96LB2)
Assay: MrgX1 activation via calcium signaling – HEK293 cells, Fluo-4 calcium flux, primary screen (AID 588627)
Details: Fluo-4 calcium fluorescence, agonist mode, at 10 µM; stronger effect = higher value
In short: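 Assay system: stable human MrgX1 HEK293 cell line. Quantity: 15,000 cells per well. Schedule: cells plated overnight, dye loaded 0.5 h 37 °C, 0.5 h room temperature. Detection: Fluo-4 NW calcium-flux fluorescence, kinetic read. Read-out basis: peak-minus-minimum fluorescence over baseline, converted to B scores. Control set: positive and negative control wells on each plate.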

Mas-related G-protein coupled receptor member X1 (Homo sapiens), sequence (Q96LB2 whole entry, looked up): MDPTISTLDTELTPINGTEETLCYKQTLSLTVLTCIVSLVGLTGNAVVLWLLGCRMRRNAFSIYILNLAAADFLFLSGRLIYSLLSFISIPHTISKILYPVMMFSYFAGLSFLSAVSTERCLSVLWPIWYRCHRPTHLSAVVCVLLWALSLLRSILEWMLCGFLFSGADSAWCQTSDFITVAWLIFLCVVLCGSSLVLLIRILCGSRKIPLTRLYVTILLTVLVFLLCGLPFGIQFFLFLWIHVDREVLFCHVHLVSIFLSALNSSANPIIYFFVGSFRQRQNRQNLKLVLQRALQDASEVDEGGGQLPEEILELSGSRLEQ

Structure (SMILES)	B-score
O=C1NC(=O)N(Cc2ccco2)C(=O)/C1=C\c1ccc(-c2ccc(F)cc2)o1	28.4 (active)
CCN(N=Nc1nonc1OC)c1nonc1OC	inactive
O=C1NC(=O)N(Cc2ccco2)C(=O)/C1=C\c1cccn1CCOc1ccccc1	inactive
CCCCC(=O)N/N=C/c1c(O)n(CCC2=CCCCC2)c(=O)[nH]c1=O	inactive
CC1=C(C(=O)Nc2ccccc2)S(=O)(=O)CCO1	inactive
CCCCC(=O)N/N=C/c1c(O)n(CC)c(=S)n(CC)c1=O	66 (active)
COc1ccc2c(c1)[C@]13CCCCC1C(C2)N(C)CC3 (stereo not given in full)	inactive
CCCCC(=O)N/N=C/c1c(O)n(-c2ccccc2)c(=O)[nH]c1=O	inactive
Cc1ccc2c(c1)=C/C(=C\c1c(O)[nH]c(=O)[nH]c1=O)C(=O)N=2	inactive
Cc1cc(/C=C2/C(=O)NC(=O)N(Cc3ccco3)C2=O)c(C)n1-c1ccc(C(=O)O)cc1	inactive
